Data published in ChEMBL document CHEMBL4270541, “Synthesis and antimicrobial evaluation of amino sugar-based naphthoquinones and isoquinoline-5,8-diones and their halogenated compounds” (Eur J Med Chem, 2018).
In brackets after ≈: the same amount, converted by molar mass. Activity calls are given as the source filed them. The calls are words filed in the database; no cut-off is given here.

How the values were obtained:
[1] = system: Enterococcus faecalis; experiment: Antimicrobial activity against Enterococcus faecalis INCQS 00234 ATCC 29212 assessed as zone of inhibition at 5 mg/ml after 18 to 24 hrs by disc diffusion method; type: functional; conditions: ATCC 29212 INCQS 00234, read-out: IZ
[2] = system: Staphylococcus aureus; experiment: Antimicrobial activity against Staphylococcus aureus INCQS 00015 ATCC 25923 assessed as zone of inhibition at 5 mg/ml after 18 to 24 hrs by disc diffusion method; type: functional; conditions: read-out: IZ
[3] = system: Staphylococcus epidermidis; experiment: Antimicrobial activity against Staphylococcus epidermidis INCQS 00016 ATCC 12228 assessed as zone of inhibition at 5 mg/ml after 18 to 24 hrs by disc diffusion method; type: functional; conditions: ATCC 12228 INCQS 00016, read-out: IZ
[4] = system: Staphylococcus simulans; experiment: Antimicrobial activity against Staphylococcus simulans INCQS 00254 ATCC 27851 assessed as zone of inhibition at 5 mg/ml after 18 to 24 hrs by disc diffusion method; type: functional; conditions: read-out: IZ
[5] = system: Staphylococcus aureus; experiment: Antimicrobial activity against methicillin-resistant Staphylococcus aureus BMB9393 assessed as zone of inhibition at 5 mg/ml after 18 to 24 hrs by disc diffusion method; type: functional; conditions: read-out: IZ
[6] = system: Escherichia coli; experiment: Antimicrobial activity against Escherichia coli INCQS 00033 ATCC 25922 assessed as zone of inhibition at 5 mg/ml after 18 to 24 hrs by disc diffusion method; type: functional; conditions: ATCC 25922 INCQS 00033, read-out: IZ
[7] = system: Proteus mirabilis; experiment: Antimicrobial activity against Proteus mirabilis INCQS 00095 ATCC 15290 assessed as zone of inhibition at 5 mg/ml after 18 to 24 hrs by disc diffusion method; type: functional; conditions: read-out: IZ
[8] = system: Klebsiella pneumoniae; experiment: Antimicrobial activity against Klebsiella pneumoniae INCQS 00083 ATCC 4352 assessed as zone of inhibition at 5 mg/ml after 18 to 24 hrs by disc diffusion method; type: functional; conditions: read-out: IZ
[9] = system: Pseudomonas aeruginosa; experiment: Antimicrobial activity against Pseudomonas aeruginosa INCQS 00099 ATCC 27853 assessed as zone of inhibition at 5 mg/ml after 18 to 24 hrs by disc diffusion method; type: functional; conditions: read-out: IZ
[10] = system: Staphylococcus epidermidis; experiment: Antimicrobial activity against Staphylococcus epidermidis INCQS 00016 ATCC 12228 after 24 hrs by microdilution assay; type: functional; conditions: ATCC 12228 INCQS 00016, 24 h
[11] = system: Staphylococcus epidermidis; experiment: Ratio of MBC99.9 to MIC for Staphylococcus epidermidis INCQS 00016 ATCC 12228; type: functional, ATCC 12228 INCQS 00016
Procedure, shortened: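 MBC/MIC ratio from the 24 h, 37°C microdilution MIC and the agar-plating MBC (99.9% growth inhibition). A ratio ≤2 was classed as bactericidal and ≥4 as bacteriostatic.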

[12] = system: Staphylococcus epidermidis; experiment: Bactericidal activity against Staphylococcus epidermidis INCQS 00016 ATCC 12228 incubated for 24 hrs followed by transfer of microbial suspension to agar plates and measured after 24 hrs post transfer by resazurin dye-based colorimetric analysis; type: functional; conditions: ATCC 12228 INCQS 00016, 24 h, read-out: MBC99.9
Procedure, shortened: (§1)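 For MBC, 10 µL from each clear MIC well was plated on agar and incubated 24 h at 37°C. MBC is the minimum concentration inhibiting 99.9% of growth. […] Triplicate.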

[13] = Hemolytic activity against human erythrocytes assessed as hemolysis at 200 ug/ml after 3 hrs by spectrophotometric analysis relative to control; type: ADME, cell-based, Erythrocyte; conditions: read-out: Activity
Procedure, shortened: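 Erythrocytes collected in citrate tubes, washed three times with PBS pH 7.4 by centrifugation and resuspended in PBS. Incubated with compounds at 200 µg/mL for 3 h at 37°C. Released hemoglobin was read in the supernatant at 545 nm against 1% Triton X-100 (complete lysis) and 1% DMSO (negative control). Below 10% hemolysis was taken as hemocompatible. Three independent experiments.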

[14] = system: Staphylococcus aureus; experiment: Antimicrobial activity against Staphylococcus aureus INCQS 00015 ATCC 25923 at 256 ug/ml after 24 hrs by microdilution assay; type: functional, organism-based
[15] = system: Staphylococcus simulans; experiment: Antimicrobial activity against Staphylococcus simulans INCQS 00254 ATCC 27851 at 256 ug/ml after 24 hrs by microdilution assay; type: functional, organism-based
[16] = system: Staphylococcus aureus; experiment: Antimicrobial activity against methicillin-resistant Staphylococcus aureus BMB9393 at 256 ug/ml after 24 hrs by microdilution assay; type: functional, organism-based
[17] = system: Escherichia coli; experiment: Antimicrobial activity against Escherichia coli INCQS 00033 ATCC 25922 at 256 ug/ml after 24 hrs by microdilution assay; type: functional, organism-based; conditions: ATCC 25922 INCQS 00033
[18] = system: Pseudomonas aeruginosa; experiment: Antimicrobial activity against Pseudomonas aeruginosa INCQS 00099 ATCC 27853 at 256 ug/ml after 24 hrs by microdilution assay; type: functional, organism-based
[19] = system: Staphylococcus aureus; experiment: Bactericidal activity against Staphylococcus aureus INCQS 00015 ATCC 25923 at 256 ug/ml incubated for 24 hrs followed by transfer of microbial suspension to agar plates and measured after 24 hrs post transfer by resazurin dye-based colorimetric analysis; type: functional, organism-based; procedure, shortened: as §1
[20] = system: Staphylococcus simulans; experiment: Bactericidal activity against Staphylococcus simulans INCQS 00254 ATCC 27851 at 256 ug/ml incubated for 24 hrs followed by transfer of microbial suspension to agar plates and measured after 24 hrs post transfer by resazurin dye-based colorimetric analysis; type: functional, organism-based; procedure, shortened: as §1
[21] = system: Staphylococcus aureus; experiment: Bactericidal activity against methicillin-resistant Staphylococcus aureus BMB9393 at 256 ug/ml incubated for 24 hrs followed by transfer of microbial suspension to agar plates and measured after 24 hrs post transfer by resazurin dye-based colorimetric analysis; type: functional, organism-based
Procedure, shortened: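 From MIC wells with no visible growth, 10 µL is transferred to agar plates and incubated 24 h at 37°C. MBC is the minimum concentration inhibiting 99.9% of growth. […] Triplicate.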

[22] = system: Escherichia coli; experiment: Bactericidal activity against Escherichia coli INCQS 00033 ATCC 25922 at 256 ug/ml incubated for 24 hrs followed by transfer of microbial suspension to agar plates and measured after 24 hrs post transfer by resazurin dye-based colorimetric analysis; type: functional, organism-based; conditions: ATCC 25922 INCQS 00033; procedure, shortened: as §1
[23] = system: Pseudomonas aeruginosa; experiment: Bactericidal activity against Pseudomonas aeruginosa INCQS 00099 ATCC 27853 at 256 ug/ml incubated for 24 hrs followed by transfer of microbial suspension to agar plates and measured after 24 hrs post transfer by resazurin dye-based colorimetric analysis; type: functional, organism-based; procedure, shortened: as §1
[24] = system: Staphylococcus simulans; experiment: Antimicrobial activity against Staphylococcus simulans INCQS 00254 ATCC 27851 after 24 hrs by microdilution assay; type: functional; conditions: INCQS 00254 ATCC 27851, 24 h

Row | Structure (SMILES) | zone of inhibition at 5000 µg/mL [1] [mm] | zone of inhibition at 5000 µg/mL [2] [mm] | zone of inhibition at 5000 µg/mL [3] [mm] | zone of inhibition at 5000 µg/mL [4] [mm] | zone of inhibition at 5000 µg/mL [5] [mm] | zone of inhibition at 5000 µg/mL [6] [mm] | zone of inhibition at 5000 µg/mL [7] [mm] | zone of inhibition at 5000 µg/mL [8] [mm] | zone of inhibition at 5000 µg/mL [9] [mm] | MIC [10] [µg/mL] | Ratio [11] | MBC [12] [µg/mL] | hemolysis at 3 h, 200 ug/ml [13] [%] | Activity [14] | Activity [15] | Activity [16] | Activity [17] | Activity [18] | Activity [19] | Activity [20] | further results
1 | COC(=O)c1c(C)nc(C)c2c1C(=O)C=C(NC[C@H]1O[C@@H]3OC(C)(C)O[C@@H]3[C@H]3OC(C)(C)O[C@H]31)C2=O | 0 | 0 | 9 | 0 | 0 | 0 | 0 | 0 | 0 | 256 (≈ 509 µM) | 1 | 256 (≈ 509 µM) | < 10 | inactive | inactive | inactive | inactive | inactive | inactive | inactive | Activity [21]: inactive; Activity [22]: inactive; Activity [23]: inactive
2 | COC(=O)c1c(C)nc(C)c2c1C(=O)C(Br)=C(NC[C@H]1O[C@@H]3OC(C)(C)O[C@@H]3[C@H]1O)C2=O | 0 | 0 | 7 | 0 | 0 | 0 | 0 | 0 | 0 | 64 (≈ 125 µM) | 1 | 64 (≈ 125 µM) | < 10 | inactive | inactive | inactive | inactive | inactive | inactive | inactive | Activity [21]: inactive; Activity [22]: inactive; Activity [23]: inactive
3 | COC(=O)c1c(C)nc(C)c2c1C(=O)C=C(NC[C@H]1O[C@@H]3OC(C)(C)O[C@@H]3[C@H]1O)C2=O | 0 | 0 | 10 | 0 | 0 | 0 | 0 | 0 | 0 | 256 (≈ 592 µM) | 1 | 256 (≈ 592 µM) | < 10 | inactive | inactive | inactive | inactive | inactive | inactive | inactive | Activity [21]: inactive; Activity [22]: inactive; Activity [23]: inactive
4 | CN[C@H](CC(C)C)C(=O)N[C@H]1C(=O)N[C@@H](CC(N)=O)C(=O)N[C@H]2C(=O)N[C@H]3C(=O)N[C@H](C(=O)N[C@H](C(=O)O)c4cc(O)cc(O)c4-c4cc3ccc4O)[C@H](O)c3ccc(c(Cl)c3)Oc3cc2cc(c3O[C@@H]2O[C@H](CO)[C@@H](O)[C@H](O)[C@H]2O[C@H]2C[C@](C)(N)[C@H](O)[C@H](C)O2)Oc2ccc(cc2Cl)[C@H]1O [VANCOMYCIN] | 16 | 16 | 15 | 16 | 14 |  |  |  |  |  |  |  |  |  |  |  |  |  |  |  | MIC [24]: 2 µg/mL (≈ 1.38 µM)
5 | COC(=O)c1c(C)nc(C)c2c1C(=O)C(Cl)=C(NC[C@H]1O[C@@H]3OC(C)(C)O[C@@H]3[C@H]1O)C2=O | 0 | 0 | 8 | 0 | 0 | 0 | 0 | 0 | 0 | 32 (≈ 68.5 µM) | 1 | 32 (≈ 68.5 µM) | 10.1 to 14.4 | inactive | inactive | inactive | inactive | inactive | inactive | inactive | Activity [21]: inactive; Activity [22]: inactive; Activity [23]: inactive
